Format in all cases: functional
One assay has as its system Micrococcus luteus. Kind of assay: Antibacterial activity against Micrococcus luteus ATCC 10240 assessed as growth inhibition after 18 hr by CLSI broth microdilution method. Conditions: ATCC 10240, 18 h. The procedure, abridged:
(§1)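 Inoculum: 0.5 McFarland suspension (150 × 10^6 CFU/mL) in sterile 0.85 % NaCl, 2 μL into 198 μL Mueller–Hinton broth. Compound stocks in DMSO; twofold dilutions, final 0.24–1,000 μg/mL. Incubated 35 °C, 18 h; OD600 read. MIC taken as lowest concentration with no visible growth. Controls: compound-free broth with DMSO, and bacteria-free compound blanks.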
Background: Broth dilution looks for growth in wells or tubes with falling amounts of substance.

The subject of assay [1] is Staphylococcus aureus. Kind of assay: Antibacterial activity against Staphylococcus aureus ATCC 25923 assessed as growth inhibition after 18 hr by CLSI broth microdilution method. Conditions: ATCC 25923, 18 h. In short, it runs like this: as §1
Assay [2] deals with Staphylococcus aureus. Kind of assay: Antibacterial activity against Staphylococcus aureus ATCC 6538 assessed as growth inhibition after 18 hr by CLSI broth microdilution method. Conditions: ATCC 6538, 18 h. The procedure, abridged: as §1
The test system of a further assay is Bacillus cereus. Kind of assay: Antibacterial activity against Bacillus cereus ATCC 10876 assessed as growth inhibition after 18 hr by CLSI broth microdilution method. Conditions: ATCC 10876, 18 h. The procedure, abridged:
as §1

Another assay relates to Bacillus spizizenii. Kind of assay: Antibacterial activity against Bacillus subtilis subsp. spizizenii ATCC 6633 assessed as growth inhibition after 18 hr by CLSI broth microdilution method. Conditions: ATCC 6633, 18 h. In short, it runs like this:
as §1

In assay [3] the test system is Staphylococcus epidermidis. Kind of assay: Antibacterial activity against Staphylococcus epidermidis ATCC 12228 assessed as growth inhibition after 18 hr by CLSI broth microdilution method. Conditions: ATCC 12228, 18 h. In short, it runs like this: as §1

Structures are written as SMILES. Converted amounts (≈) assume the structure as drawn. Some results are limits rather than exact numbers.

Regarding `COc1ccc(Cn2c(CSc3nnc(-c4ccccc4)n3-c3ccccc3)n[nH]c2=S)cc1`, the MIC (usually the lowest concentration found to suppress growth) in the assay on Micrococcus luteus is more than 1000 µg/mL; in the assay on Staphylococcus aureus [1], more than 1000 µg/mL; in the assay with Staphylococcus aureus [2] it was 1000 µg/mL (≈ 2050 µM); in the assay with Bacillus cereus, more than 1000 µg/mL; in the assay with Bacillus spizizenii it was more than 1000 µg/mL; in assay [3] it was more than 1000 µg/mL.

As to `O=C(CSc1nnc(-c2ccccc2)n1-c1ccccc1)NNC(=S)NC1CCCCC1`, the MIC in the assay on Micrococcus luteus was 1000 µg/mL (≈ 2140 µM); with Staphylococcus aureus [1], more than 1000 µg/mL; with Staphylococcus aureus [2], more than 1000 µg/mL; in the assay on Bacillus cereus it was 1000 µg/mL (≈ 2140 µM); with Bacillus spizizenii, 1000 µg/mL (≈ 2140 µM); in assay [3] it was more than 1000 µg/mL.

Turning to `Sc1nnc(CSc2nnc(-c3ccccc3)n2-c2ccccc2)n1-c1ccccc1`, the MIC is more than 1000 µg/mL in the assay on Micrococcus luteus; 1000 µg/mL (≈ 2260 µM) in the assay with Staphylococcus aureus [1]; more than 1000 µg/mL in the assay with Staphylococcus aureus [2]; 500 µg/mL (≈ 1130 µM) in the assay on Bacillus cereus; more than 1000 µg/mL in the assay on Bacillus spizizenii; more than 1000 µg/mL in assay [3].

In the case of `O=C(CSc1nnc(-c2ccccc2)n1-c1ccccc1)NNC(=S)NC(=O)c1ccccc1`, the MIC stood at 125 µg/mL (≈ 256 µM) with Micrococcus luteus; 31.2 µg/mL (≈ 64 µM) with Staphylococcus aureus [1]; 250 µg/mL (≈ 512 µM) with Staphylococcus aureus [2]; 125 µg/mL (≈ 256 µM) in the assay on Bacillus cereus; 250 µg/mL (≈ 512 µM) in the assay on Bacillus spizizenii; 125 µg/mL (≈ 256 µM) in assay [3].

As to `S=c1[nH]nc(CSc2nnc(-c3ccccc3)n2-c2ccccc2)n1C1CCCCC1`, the MIC in the assay on Micrococcus luteus amounted to 250 µg/mL (≈ 557 µM); in the assay on Staphylococcus aureus [1], 500 µg/mL (≈ 1110 µM); with Staphylococcus aureus [2] it was 250 µg/mL (≈ 557 µM); with Bacillus cereus, 1000 µg/mL (≈ 2230 µM); with Bacillus spizizenii, 500 µg/mL (≈ 1110 µM); in assay [3] it was 500 µg/mL (≈ 1110 µM).

On to `COc1ccc(-n2c(S)nnc2CSc2nnc(-c3ccccc3)n2-c2ccccc2)cc1`, for which the minimum inhibitory concentration (MIC) is more than 1000 µg/mL in the assay with Micrococcus luteus; 1000 µg/mL (≈ 2120 µM) in the assay with Staphylococcus aureus [1]; more than 1000 µg/mL in the assay on Staphylococcus aureus [2]; 500 µg/mL (≈ 1060 µM) in the assay on Bacillus cereus; more than 1000 µg/mL with Bacillus spizizenii; more than 1000 µg/mL in assay [3].

In the case of `S=c1[nH]nc(CSc2nnc(-c3ccccc3)n2-c2ccccc2)n1Cc1ccccc1`, the MIC in the assay with Micrococcus luteus was 1000 µg/mL (≈ 2190 µM); in the assay on Staphylococcus aureus [1], 1000 µg/mL (≈ 2190 µM); in the assay with Staphylococcus aureus [2], 1000 µg/mL (≈ 2190 µM); with Bacillus cereus, more than 1000 µg/mL; in the assay on Bacillus spizizenii, more than 1000 µg/mL; in assay [3], 1000 µg/mL (≈ 2190 µM).

`COc1ccc(CNC(=S)NNC(=O)CSc2nnc(-c3ccccc3)n2-c2ccccc2)cc1`: the MIC came out at 1000 µg/mL (≈ 1980 µM) with Micrococcus luteus; 500 µg/mL (≈ 991 µM) with Staphylococcus aureus [1]; 1000 µg/mL (≈ 1980 µM) with Staphylococcus aureus [2]; 1000 µg/mL (≈ 1980 µM) in the assay with Bacillus cereus; 500 µg/mL (≈ 991 µM) in the assay on Bacillus spizizenii; 500 µg/mL (≈ 991 µM) in assay [3].

Consider `CCOC(=O)NC(=S)NNC(=O)CSc1nnc(-c2ccccc2)n1-c1ccccc1`, for which the MIC with Micrococcus luteus is 1000 µg/mL (≈ 2190 µM); in the assay with Staphylococcus aureus [1] it was more than 1000 µg/mL; in the assay with Staphylococcus aureus [2], more than 1000 µg/mL; in the assay on Bacillus cereus it was 500 µg/mL (≈ 1100 µM); in the assay on Bacillus spizizenii, 500 µg/mL (≈ 1100 µM); in assay [3], 1000 µg/mL (≈ 2190 µM).

`C=CCn1c(CSc2nnc(-c3ccccc3)n2-c2ccccc2)n[nH]c1=S`: the MIC (with Micrococcus luteus; in the assay on Staphylococcus aureus [1]; in the assay on Staphylococcus aureus [2]; with Bacillus cereus; in the assay with Bacillus spizizenii; in assay [3]) was 1000 µg/mL (≈ 2460 µM) throughout.

Turning to `c1ccc(CNc2nnc(CSc3nnc(-c4ccccc4)n3-c3ccccc3)s2)cc1`, the MIC in the assay with Micrococcus luteus was 125 µg/mL (≈ 274 µM); in the assay with Staphylococcus aureus [1], 250 µg/mL (≈ 548 µM); in the assay on Bacillus spizizenii, 15.6 µg/mL (≈ 34.2 µM); in assay [3], 500 µg/mL (≈ 1100 µM).

With `CO/N=C(\C(=O)N[C@@H]1C(=O)N2C(C(=O)O)=C(COC(N)=O)CS[C@H]12)c1ccco1` [CEFUROXIME], the MIC with Micrococcus luteus was 0.49 µg/mL (≈ 1.15 µM); with Staphylococcus aureus [1] it was 0.49 µg/mL (≈ 1.15 µM); in the assay on Staphylococcus aureus [2] it was 1.95 µg/mL (≈ 4.59 µM); in the assay with Bacillus cereus it was 62.5 µg/mL (≈ 147 µM); in the assay with Bacillus spizizenii it was 0.49 µg/mL (≈ 1.15 µM); in assay [3] it was 0.24 µg/mL (≈ 0.566 µM).

The record behind these values is ChEMBL document CHEMBL3044844, “Synthesis and antimicrobial evaluation of some novel 1,2,4-triazole and 1,3,4-thiadiazole derivatives” (2013).
